Where “and” joins values, the source holds several entries; their conditions need not be identical. Equal entries are not always repeated. One block for each molecule: values may come before it.
Experiments:
[1] = target: T1, human PRODH2 157–515 (Homo sapiens, UniProt Q9UF12); assay: Steady-state kinetic analysis with the o-AB assay; type: biochemical; conditions: for reaction as substrate: tested at 500 mM
T1 sequence (Q9UF12 81-439 limits assumed): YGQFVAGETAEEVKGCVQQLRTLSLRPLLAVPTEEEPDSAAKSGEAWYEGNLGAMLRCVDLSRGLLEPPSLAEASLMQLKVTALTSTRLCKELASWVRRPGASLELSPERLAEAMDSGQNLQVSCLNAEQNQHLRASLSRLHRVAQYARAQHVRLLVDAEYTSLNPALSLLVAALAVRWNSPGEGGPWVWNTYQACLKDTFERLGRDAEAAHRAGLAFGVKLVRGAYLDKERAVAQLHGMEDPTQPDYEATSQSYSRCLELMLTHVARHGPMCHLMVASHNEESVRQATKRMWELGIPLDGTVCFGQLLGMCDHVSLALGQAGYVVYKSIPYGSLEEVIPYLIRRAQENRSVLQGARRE

[2] = tested on: E. coli PutA; conditions: ref [43], [45]; cited from earlier work
[3] = target: Helicobacter hepaticus PutA; conditions: read-out: Kd for sulfite binding; ref [34], [45]; cited from earlier work
[4] = tested on: PRODH homologue of Saccharomyces cerevisiae; conditions: ref [43], [45]; cited from earlier work
[5] = target: T1, human PRODH2 157–515; assay: Sulfite reactivity; type: binding
How it was run: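 The flavin spectrum was recorded until absorbance stabilised, and ΔA455 was fit hyperbolically for Kd. For adduct reversibility, a proline-analogue inhibitor (1–5 mM final) was added and incubated for 30 min before the spectrum was re-acquired.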

[6] = target: human PRODH1; conditions: read-out: Kd for sulfite binding; ref [34], [45]; cited from earlier work
[7] = target: T1, human PRODH2 157–515; assay: Steady-state kinetics with ubiquinone analogues as electron acceptors; type: biochemical; conditions: for ability to support Hyp turnover as electron acceptor: Triton X-100 included with CoQ4
[8] = target: T2, human PRODH2 157–515 (HYPDH) (Homo sapiens, UniProt Q9UF12); assay: Inhibition studies, standard o-AB assay; type: biochemical; conditions: 600 mM Hyp; for IC50: 5 min preincubation, compound up to 5 mM; for inhibition of HYPDH activity: up to 5 mM
T2 sequence (Q9UF12 81-439 limits assumed): T1 sequence (Q9UF12 81-439 limits assumed)
How it was run: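 Purified PRODH2 157–515 at 200 nM in 50 mM HEPES pH 7.5 with 4 mM o-AB and 200 μM CoQ1 as electron acceptor, 25°C. Test compound (up to 5 mM) was preincubated with enzyme for 5 min, then 600 mM Hyp was added. Product–o-AB adduct was followed at 443 nm. Percent activity versus concentration was fit assuming single-site binding to give IC50. Stocks were aqueous, except one in DMSO (3% final).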

[9] = target: T1, human PRODH2 157–515; assay: Anaerobic titration with Hyp; type: binding; conditions: Kd from anaerobic titration versus Km from o-AB assay

- saturation of PRODH2 by substrate ([1]; up to 750 mM Pro, 200 μM CoQ1): unable to saturate
SMILES: O=C(O)[C@@H]1CCCN1 [Pro, L-proline]

SMILES: O=S([O-])[O-].[Na+].[Na+] [sulfite, sodium sulfite]
- sulfite binding [2]: do not bind
- Kd [3]: 400 µM
- sulfite binding [4]: do not bind
- time for the spectrum to reach equilibrium (adduct formation) ([5]; aerobic, 25 °C): ~ 6 h
- Kd ([5]; read-out: Kd for sulfite binding, 50 μM PRODH2 157–515, 50 mM potassium phosphate pH 7.6, 25 °C, 6 h equilibration): 64 ± 7.7 µM
- Kd [6]: 10400 µM

SMILES: CC1=C(C)C(=O)C(C)=C(C)C1=O [Duroquinone]
- ability to support Hyp turnover as electron acceptor ([7]; 600 mM Hyp): support Hyp turnover

- IC50 [8]: 2900 ± 100 µM
SMILES: O=C(O)c1cc(O)[nH]n1 [5-OH-1H-pyrazole-3-COOH]

- ability to support Hyp turnover as electron acceptor ([7]; 600 mM Hyp): inability to use
SMILES: COC1=C(OC)C(=O)C(C/C=C(\C)CCC=C(C)C)=C(C)C1=O [CoQ2]

- Ki [7]: 306 ± 34 µM
- ability to support Hyp turnover as electron acceptor ([7]; 600 mM Hyp): support Hyp turnover
SMILES: CC1=CC(=O)c2ccccc2C1=O [Menadione]

SMILES: O=C(O)C1CCCO1 (stereo not shown) [THFA, tetrahydrofuroic acid]
- reversal of the sulfite adduct (flavin spectrum) ([5]; 1–5 mM THFA added, 30 min incubation): returned the flavin spectrum to the oxidized state
- IC50 [8]: 1500 ± 100 µM

SMILES: O=C(O)[C@@H]1CC[C@@H](O)C1 [(1R, 3R) 3-OH-cyclopentane carboxylic acid]
- IC50 [8]: 2100 ± 100 µM

SMILES: O=C(O)[C@H]1C[C@@H](O)CN1 (relative stereo) [cis-4-OH-D-proline]
- reaction as substrate ([1]; 200 μM CoQ1): does not react
- inhibition of HYPDH activity [8]: did not cause inhibition

- kcat ([7]; 0–400 μM ubiquinone analogue, 600 mM Hyp, 50 mM HEPES pH 7.5): 0.19 ± 0.01 s⁻¹
- Km ([7]; 0–400 μM ubiquinone analogue, 600 mM Hyp, 50 mM HEPES pH 7.5, 4 mM o-AB, 200 nM PRODH2 157–515): 124 ± 19 µM
- ability to support Hyp turnover as electron acceptor ([7]; 600 mM Hyp): support Hyp turnover
SMILES: COC1=C(OC)C(=O)C(CC=C(C)C)=C(C)C1=O [CoQ1, Coenzyme Q1]

SMILES: O=C(O)[C@@H]1C[C@@H](O)CN1 [Hyp, trans-4-hydroxy-L-proline]
- fold difference in kcat/Km (specificity constant), Hyp over Pro ([1]; 200 μM CoQ1): 12 fold and ~ 12 fold
- fold lower kcat with O2 than with CoQ1 as electron acceptor ([1]; air saturated buffer versus 200 μM CoQ1): ~ 100 fold
- fold lower Kd than Km [9]: ~ 1600 fold and 1600 fold

SMILES: O=C(O)[C@H]1CC[C@@H](O)C1 [(1S, 3R) 3-OH-cyclopentane carboxylic acid]
- inhibition of HYPDH activity [8]: did not cause inhibition
- inhibition of HYPDH activity ([8]; listed as (1S, 3R) 3-OH-cyclopentane-COOH): did not inhibit

- ability to support Hyp turnover as electron acceptor ([7]; 600 mM Hyp): inability to use
SMILES: COC1=C(OC)C(=O)C(C/C=C(\C)CC/C=C(\C)CC/C=C(\C)CCC=C(C)C)=C(C)C1=O [CoQ4]

SMILES: O=C(O)C1CC(O)CN1 [trans-4-OH-D-proline]
- reaction as substrate ([1]; 200 μM CoQ1): does not react
- inhibition of HYPDH activity [8]: did not cause inhibition

Reference: article PMC4377293 (The Biochemical journal, 2015)
